Changes are numbered by the printed parent chain. Calls of active or inactive are those of the source. The rule behind the calls is not given here.
Legend:
[1] = molecular target: T1, C-type lectin domain family 4 member E (Mus musculus) (UniProt Q9R0Q8); experiment: Agonist activity at mincle in wild type C57BL/6 mouse GM-CSF derived BMDM assessed as increase in MIP2 release at 0.1 to 1 nmol after 24 hrs by sandwich ELISA
T1 sequence (whole entry): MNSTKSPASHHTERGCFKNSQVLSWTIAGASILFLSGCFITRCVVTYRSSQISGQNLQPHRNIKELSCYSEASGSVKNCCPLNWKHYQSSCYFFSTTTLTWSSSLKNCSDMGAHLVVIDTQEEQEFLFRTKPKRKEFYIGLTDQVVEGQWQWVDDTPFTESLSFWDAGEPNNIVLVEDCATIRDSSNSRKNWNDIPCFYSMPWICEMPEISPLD
Procedure, shortened: (§1)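 Wild-type or Mincle−/− C57BL/6 bone marrow was cultured 8 days with GM-CSF 50 ng/mL in complete RPMI. Macrophages were detached with Acutase and seeded on ligand-coated plates (0.1 or 1 nmol/well); LPS 100 ng/mL was used as comparator. Supernatant was taken at 24 h and TNF, IL-6, IL-1β and MIP-2 measured by sandwich ELISA. Representative of three experiments in triplicate (±SD).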

[2] = molecular target: T1, C-type lectin domain family 4 member E (Mus musculus); experiment: Agonist activity at mincle in wild type C57BL/6 mouse GM-CSF derived BMDM assessed as increase in IL-1beta release at 0.1 to 1 nmol after 24 hrs by sandwich ELISA; procedure, shortened: as §1
[3] = system: T2, C-type lectin domain family 4 member E (Homo sapiens), Q9ULY5 [R183A]; experiment: Agonist activity at human mincle R183A mutant expressed in NFAT-GFP reporter cells up to 3000 pmol after 18 hrs by flow cytometric analysis; assay type: cell-based
T2 sequence (whole entry): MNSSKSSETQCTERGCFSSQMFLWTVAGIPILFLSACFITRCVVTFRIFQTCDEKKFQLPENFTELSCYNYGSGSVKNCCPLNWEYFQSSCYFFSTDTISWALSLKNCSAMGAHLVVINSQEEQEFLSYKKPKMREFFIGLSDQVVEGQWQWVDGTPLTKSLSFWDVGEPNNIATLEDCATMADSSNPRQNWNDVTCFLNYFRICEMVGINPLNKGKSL
Procedure, shortened: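 The hMincle R183A mutant, made by site-directed mutagenesis, was retrovirally introduced into 2B4 NFAT-GFP cells expressing FcRγ only. Cells were stimulated on plates coated with increasing ligand amounts for 18 h, and NFAT-GFP was read by flow cytometry. Mean of two independent experiments in duplicate (±SEM).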

[4] = molecular target: T1, C-type lectin domain family 4 member E (Mus musculus); experiment: Agonist activity at mincle in wild type C57BL/6 mouse GM-CSF derived BMDM assessed as increase in TNF release at 0.1 to 1 nmol after 24 hrs by sandwich ELISA; procedure, shortened: as §1
[5] = molecular target: T1, C-type lectin domain family 4 member E (Mus musculus); experiment: Agonist activity at mincle in wild type C57BL/6 mouse GM-CSF derived BMDM assessed as increase in IL-6 release at 0.1 to 1 nmol after 24 hrs by sandwich ELISA; procedure, shortened: as §1
[6] = Toxicity in Atlantic horseshoe crab blood limulus amebocyte lysate by chromogenic endotoxin test; conditions: limulus polyphemus
Procedure, shortened: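 Endotoxin was measured by chromogenic Limulus amebocyte lysate assay at a sensitivity of ≤0.1 EU/mL.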

BMDM [7] = experiment: Immunostimulatory activity in mincle-/- C57BL/6 mouse GM-CSF derived BMDM assessed as increase in IL-1beta release at […] after 24 hrs by sandwich ELISA method; assay type: functional, cell-based; procedure, shortened: as §1
[8] = molecular target: T3, C-type lectin domain family 4 member E (Homo sapiens) (UniProt Q9ULY5); experiment: Agonist activity at human mincle coupled with FcRgamma expressed in 2B4-NFAT-GFP reporter cells up to 1 nmol after 18 hrs by flow cytometric analysis; assay type: cell-based
T3 sequence (whole entry): T2 sequence (whole entry) with A183R
Procedure, shortened: (§2)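 2B4 NFAT-GFP reporter cells expressing mouse or human Mincle plus FcRγ were placed on plates coated with ligand at 0.01, 0.1 or 1 nmol/well; cells expressing FcRγ only served as negative control. Ligand was coated from isopropanol, 0.05 mM, and solvent evaporated. After 18 h, cells were harvested, stained with propidium iodide and GFP read by flow cytometry. Mean of three experiments in duplicate (±SEM).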

BMDM [9] = experiment: Immunostimulatory activity in mincle-/- C57BL/6 mouse GM-CSF derived BMDM assessed as increase in MIP2 release at […] after 24 hrs by sandwich ELISA method; assay type: functional, cell-based; procedure, shortened: as §1
[10] = molecular target: T1, C-type lectin domain family 4 member E (Mus musculus); experiment: Binding affinity to recombinant mouse mincle extracellular domain fused with human IgG Fc expressed in HEK293T cells at 0.1 nmol by ELISA; assay type: cell-based; conditions: HEK-293T
[11] = molecular target: T1, C-type lectin domain family 4 member E (Mus musculus); experiment: Agonist activity at mouse mincle coupled with FcRgamma expressed in 2B4-NFAT-GFP reporter cells up to 1 nmol after 18 hrs by flow cytometric analysis; assay type: cell-based; procedure, shortened: as §2
BMDM [12] = experiment: Immunostimulatory activity in mincle-/- C57BL/6 mouse GM-CSF derived BMDM assessed as increase in IL-6 release at […] after 24 hrs by sandwich ELISA method; assay type: functional, cell-based; procedure, shortened: as §1
[13] = molecular target: T3, C-type lectin domain family 4 member E (Homo sapiens); experiment: Binding affinity to recombinant human mincle extracellular domain fused with human IgG Fc expressed in HEK293T cells at 0.1 nmol by ELISA; assay type: cell-based; conditions: HEK-293T
BMDM [14] = experiment: Immunostimulatory activity in mincle-/- C57BL/6 mouse GM-CSF derived BMDM assessed as increase in TNF release at […] after 24 hrs by sandwich ELISA method; assay type: functional, cell-based; procedure, shortened: as §1
Mus musculus [15] = species: Mus musculus; experiment: Adjuvant activity in immunized C57BL/6 mouse assessed as footpad swelling at 0.3 umol treated with ovalbumin for 7 days followed by stimulation with OVA for 7 days measured 24 to 48 hrs post OVA challenge; assay type: functional
Mus musculus [16] = species: Mus musculus; experiment: Adjuvant activity in immunized C57BL/6 mouse assessed as increase in OVA-specific IgG1 production in serum at 0.3 umol treated with ovalbumin for 7 days followed by stimulation with OVA for 7 days and restimulation with OVA measured 24 to 48 hrs post OVA challenge relative to control; assay type: functional
Procedure, shortened: (§3)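 Sera were taken on days 0, 7 and 14 from C57BL/6 mice sensitized s.c. with emulsion containing OVA 200 μg ± adjuvant 0.3 μmol and footpad-challenged with OVA on day 7. OVA-specific IgG, IgG1, IgG2b and IgG2c were measured by ELISA with HRP-coupled anti-mouse secondaries. EC50 was taken from absorbance at 450 nm plotted against log serum concentration.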

Mus musculus [17] = species: Mus musculus; experiment: Adjuvant activity in immunized C57BL/6 mouse assessed as increase in IL-17 production in spelnocytes at 0.3 umol treated with ovalbumin for 7 days followed by stimulation with OVA for 7 days and restimulation with OVA measured 24 to 48 hrs post OVA challenge; assay type: functional, cell-based
Procedure, shortened: (§4)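 C57BL/6 mice (8–12 wk) given s.c. oil-in-water emulsion (mineral oil/Tween-80/PBS 9:1:90) holding OVA 200 μg ± adjuvant 0.3 μmol; controls were OVA alone or no OVA. Footpad challenge with OVA 100 μg on day 7, spleens taken day 14. Splenocytes restimulated with OVA 10, 30 or 100 μg/mL. Cell number read at 450 nm after 3 h with a count reagent; IFN-γ and IL-17 measured by ELISA.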

Mus musculus [18] = species: Mus musculus; experiment: Adjuvant activity in immunized C57BL/6 mouse assessed as increase in OVA-specific IgG2b production in serum at 0.3 umol treated with ovalbumin for 7 days followed by stimulation with OVA for 7 days and restimulation with OVA measured 24 to 48 hrs post OVA challenge; assay type: functional
Mus musculus [19] = species: Mus musculus; experiment: Adjuvant activity in immunized C57BL/6 mouse assessed as increase in OVA-specific IgG2c production in serum at 0.3 umol treated with ovalbumin for 7 days followed by stimulation with OVA for 7 days and restimulation with OVA measured 24 to 48 hrs post OVA challenge relative to control; assay type: functional
Mus musculus [20] = species: Mus musculus; experiment: Adjuvant activity in immunized C57BL/6 mouse assessed as increase in antigen specific IFNgamma production in spelnocytes at 0.3 umol treated with ovalbumin for 7 days followed by stimulation with OVA for 7 days and restimulation with OVA measured 24 to 48 hrs post OVA challenge; assay type: functional, cell-based; procedure, shortened: as §4
Mus musculus [21] = species: Mus musculus; experiment: Adjuvant activity in immunized C57BL/6 mouse assessed as increase in OVA-specific IgG production in serum at 0.3 umol treated with ovalbumin for 7 days followed by stimulation with OVA for 7 days and restimulation with OVA measured 24 to 48 hrs post OVA challenge; assay type: functional; procedure, shortened: as §3
[22] = molecular target: T1, C-type lectin domain family 4 member E (Mus musculus); experiment: Agonist activity at mouse mincle coupled with FcRgamma expressed in 2B4-NFAT-GFP reporter cells at higher concentration after 18 hrs by flow cytometric analysis; assay type: cell-based; procedure, shortened: as §2
[23] = molecular target: T3, C-type lectin domain family 4 member E (Homo sapiens); experiment: Agonist activity at human mincle coupled with FcRgamma expressed in 2B4-NFAT-GFP reporter cells at higher concentration after 18 hrs by flow cytometric analysis; assay type: cell-based; procedure, shortened: as §2

Activity [1] | Activity [2] | Activity [4] | Activity [5] | Activity [8] | Activity [10] | Activity [11] | Activity [13] | SMILES | Activity [6] | Activity (BMDM [7]) | Activity (BMDM [9]) | Activity (BMDM [12]) | Activity (BMDM [14]) | other results
Active | Active | Active | Active | – | – | – | – | CCCCCCCCCCCCCCCCCCCCCCCCCC(O)C(CCCCCCCCCCC1CC1CCCCCCCCCCCCCCCCCC)C(=O)OC[C@H]1O[C@H](O[C@H]2O[C@H](COC(=O)C(CCCCCCCCCCCCCCCCCCCCCCCC)C(O)CCCCCCCCCCCC3CC3CCCCCCCCCCCCCCCCCC)[C@@H](O)[C@H](O)[C@H]2O)[C@H](O)[C@@H](O)[C@@H]1O (stereo not given in full) | – | – | – | – | – | Activity [3]: Active
Active | Active | Active | Active | Active | Active | Active | Active | CCCCCCCOc1ccc(C(=O)OC[C@H]2O[C@H](O[C@H]3O[C@H](COC(=O)c4ccc(OCCCCCCC)cc4O)[C@@H](O)[C@H](O)[C@H]3O)[C@H](O)[C@@H](O)[C@@H]2O)c(O)c1 | <= 0.1 EU/ml | inactive | inactive | inactive | inactive | –
Active | Active | Active | Active | Active | Active | Active | Active | CCCCCCCOc1ccc(C(=O)OC[C@H]2O[C@H](O[C@H]3O[C@H](COC(=O)c4ccc(OCCCCCCC)cc4)[C@@H](O)[C@H](O)[C@H]3O)[C@H](O)[C@@H](O)[C@@H]2O)cc1 | <= 0.1 EU/ml | inactive | inactive | inactive | inactive | –
Active | Active | Active | Active | – | – | – | – | CCCCCCCCCCCCCCCCCCCCCC(=O)OC[C@H]1O[C@H](O[C@H]2O[C@H](COC(=O)CCCCCCCCCCCCCCCCCCCCC)[C@@H](O)[C@H](O)[C@H]2O)[C@H](O)[C@@H](O)[C@@H]1O | – | – | – | – | – | Activity (Mus musculus [15]): inactive; Activity (Mus musculus [16]): Active; Activity (Mus musculus [17]): inactive; Activity (Mus musculus [18]): Active; Activity (Mus musculus [19]): Active; Activity (Mus musculus [20]): inactive; Activity (Mus musculus [21]): Active
Active | inactive | inactive | inactive | – | inactive | – | inactive | CCCCOc1ccc(C(=O)OC[C@H]2O[C@H](O[C@H]3O[C@H](COC(=O)c4ccc(OCCCC)cc4O)[C@@H](O)[C@H](O)[C@H]3O)[C@H](O)[C@@H](O)[C@@H]2O)c(O)c1 | <= 0.1 EU/ml | inactive | inactive | inactive | inactive | Activity [22]: Active; Activity [23]: Active

Reference: ChEMBL document CHEMBL4033780, “Lipidated Brartemicin Analogues Are Potent Th1-Stimulating Vaccine Adjuvants” (J Med Chem, 2018)
